XiGFP reactiv = activators of inactive X chromosome reactivation, primary screen, imaging, XiGFP fibroblasts, GFP high-content imaging, set 2. XiGFP mouse fibroblasts, % GFP-positive cells imaging, 3 d; cells co-treated with 5-aza-dC sensitizer; scaled so ellipticine positive control = 100%. activation, % at 7.58 µM. hit rate 0.055% among 360,000. AID 743238, 2013;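 active = mean normalized replicate activation at least 10% and every replicate at or above 10%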;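 also: 0% = median of on-plate neutral control wells and 100% = ellipticine 6 µM median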
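material = 68-5-11 XiGFP fibroblast line | medium = DMEM plus 5-aza-dC sensitizer | schedule = 3 days compound exposure | benchmarks = positive control ellipticine, 6 µM final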
FGF22 binding = binders of human FGF22 protein, primary screen, FGF22 synaptogenesis inhibitor project, biophysical, thermal shift, single point; hit rate 1.5% among 340,000; AID 651658, 2012; recombinant FGF22 thermal shift, SYPRO orange fluorescence; percent of sucrose octasulfate shift, DMSO zero; activity (Tm shift, normalised), % at 9.99 µM;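 active = mean Tm shift, scaled 0 neutral to 100 positive control, at about 1.3% or above, every replicate too, limit read from the data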
Target sequence (Q9HCT0 whole entry, looked up): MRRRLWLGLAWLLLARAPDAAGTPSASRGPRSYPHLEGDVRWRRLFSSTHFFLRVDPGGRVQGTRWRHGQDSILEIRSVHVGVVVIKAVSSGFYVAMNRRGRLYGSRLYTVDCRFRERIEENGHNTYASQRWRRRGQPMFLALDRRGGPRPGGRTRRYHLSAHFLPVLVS
ARNT-TACC3 inh = disruptors of ARNT/TACC3 protein interaction, primary screen, biochemical, AlphaScreen, single concentration; AID 623870, 2012; AlphaScreen His-ARNT PAS-B/GST-TACC3 binding, luminescence; TACC3 fragment carries E629A point mutation; inhibition, % at 9.99 µM; hit rate 0.66% among 390,000; Transforming acidic coiled-coil-containing protein 3 (Homo sapiens), Q9Y6A5;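 active = mean inhibition of replicates at least 50% and at least half of replicates each reaching 50%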;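 also: 0% = complete ARNT plus TACC3 wells and 100% = ARNT alone without TACC3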
SIRT5 inh = SIRT5 desuccinylase inhibitors, primary screen, biochemical, fluorescence imaging, single point, set 5; inhibition, % at 15 µM; NAD-dependent protein deacylase sirtuin-5, mitochondrial (Homo sapiens), Q9NXA8; Purified SirT5, succinyl-peptide AMC, trypsin-coupled fluorescence; hit rate 1.1% among 330,000; in the data active = inhibition above about 15%
Target sequence (Q9NXA8 whole entry, looked up): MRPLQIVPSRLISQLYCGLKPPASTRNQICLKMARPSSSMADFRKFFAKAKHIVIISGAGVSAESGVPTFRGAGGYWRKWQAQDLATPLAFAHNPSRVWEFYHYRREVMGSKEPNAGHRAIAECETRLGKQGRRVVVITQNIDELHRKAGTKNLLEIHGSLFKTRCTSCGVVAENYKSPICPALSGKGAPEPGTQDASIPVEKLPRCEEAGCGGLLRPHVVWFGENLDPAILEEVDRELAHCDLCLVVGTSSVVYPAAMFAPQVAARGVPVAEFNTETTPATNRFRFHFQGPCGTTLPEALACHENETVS
DENV2 CPE rescue = inhibitors of DENV2 cytopathic effect, primary screen, cell-based, plate reader, single concentration. hit rate 1.7% among 350,000. DENV2-infected cells, cytopathic effect rescue. CPE inhibition, % at 9.99 µM; in the data active = CPE inhibition above about 20%, passing the limit was not always enough; tested in BHK-21 cells;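 also: 0% = median of neutral control wells and 100% = median of positive control wells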
FN deposition inh = inhibitors of fibronectin matrix deposition, primary screen, AH1F cells, Alexa488-fibronectin fluorescence, plate reader | AH1F fibroblasts, overnight | inhibition, % at 12.6 µM | hit rate 0.086% among 350,000 | AID 743247, 2014;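 active = mean inhibition across replicates of 30% or more, regardless of how many single replicates reach that level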;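 also: positive control wells lacked labelled fibronectin entirely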
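Material: AH1F fibroblast monolayer depositing Alexa488-labelled fibronectin into matrix | Input: 10000 AH1F cells/well | Medium: DMEM plus 2% serum, read in PBS | Reagent: Alexa488-fibronectin, 24 nM final in well | Compound dosing: One dose per compound, pinned | Schedule: 1 h adhesion, overnight exposure | Measured by: Fluorescence at 485 nm excitation, 525 nm emission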
Active calls of the source: *; u = inconclusive; x = no result shown. The list is not random: actives were taken first. Their share in the collection is about 3.8%.

SMILES	XiGFP reactiv	FGF22 binding	ARNT-TACC3 inh	SIRT5 inh	DENV2 CPE rescue	FN deposition inh
COc1ccc(NC(=O)Nc2ccc3c(c2)C(=O)N([C@@H](C)CO)C[C@@H](C)[C@@H](CN(C)Cc2ccncc2)O3)cc1	0.2	-0.1	6.7	27.3*	17.9	x
COCC(=O)Nc1ccc2c(c1)C(=O)N(C)[C@@H]1CC[C@H](CC(=O)NCC3CCCCC3)O[C@@H]1CO2	0.2	0.0	-7.0	-1.9	-7.4	-17.7
Clc1ccc(-c2ccn[nH]2)cc1	0.0	x	-4.2	-0.2	0.0	-0.6
CCOc1ccc2c(c1)C(N(CCN1CCOCC1)C(=O)Nc1ccc(OC)cc1OC)CC(C)(C)O2 (configuration not stated)	0.0	0.0	20.9	-1.1	2.3	7.1
O=C(Nc1ccc2c(c1)[C@@H]1C[C@H](CC(=O)N3CCCCC3)O[C@@H](CO)[C@@H]1O2)NC1CCCCC1	0.3	-0.2	x	3.7	32.2*	13.5
Cc1ccc(S(=O)(=O)N2CCOCC2)cc1NC(=O)COC(=O)c1n[nH]c(=O)c2ccccc12	4.4	0.4	-2.2	16.5*	-3.1	6.2
CCCN1[C@@H]2Cn3c(ccc(-c4ccccc4OC)c3=O)[C@H]1[C@@H](C(=O)N1CCOCC1)[C@@H]2CO	0.0	x	x	-6.9	-10.7	x
Cc1noc(C)c1S(=O)(=O)Nc1ccc2c(c1)C(=O)N([C@@H](C)CO)C[C@H](C)[C@H](CN(C)Cc1ccc3c(c1)OCO3)OCCCC[C@H](C)O2	0.2	-0.7	-17.9	1.7	46.5*	x
O=S(=O)(c1ccccc1)N1[C@@H]2CNC[C@H]1C2c1ccc(-c2ccccc2)cc1 (some centres not stated)	0.0	x	x	-1.0	68.3*	-3.1
C[C@@H]1CN([C@H](C)CO)C(=O)c2cc(NS(=O)(=O)c3cccs3)ccc2O[C@@H](C)CCCCO[C@H]1CN(C)C(=O)Nc1ccc(F)cc1	-0.1	-0.4	0.5	9.6	-8.2	x
COC(=O)c1cc(=O)[nH]c(SCc2cccc(C)c2)n1	0.4	-0.1	-11.5	-0.3	u	-1.1
COCCCNC(=O)c1ccc2c(=O)n(Cc3ccc4c(c3)OCO4)c(=S)[nH]c2c1	x	x	-7.5	x	x	-16.2
COC(=O)C1=C(C)N(Cc2ccccc2)C(=NCCCCO)N[C@H]1c1cccc(C(F)(F)F)c1	0.0	-0.2	0.1	x	-5.5	4.7
C[C@@H]1CN([C@H](C)CO)C(=O)c2cccc(NS(=O)(=O)c3ccccc3)c2O[C@H]1CN(C)C(=O)NC1CCCCC1	-0.9	-0.1	-2.1	2.4	11.8	x
N#Cc1cc(Br)ccc1N=C1CCCN1c1ccccc1	0.0	-0.1	-21.4	x	24.0*	5.9
COc1ccc(NC(=O)c2ccc(-c3ccc(OC)cc3)s2)cc1	0.3	43.3*	21.9	-2.6	-2.0	-7.0
Cc1ccc(-c2cc(C(=O)N/N=C/c3ccc([N+](=O)[O-])o3)c3ccccc3n2)o1	0.0	0.2	0.8	-1.7	-8.7	x
C[C@@H]1CN([C@@H](C)CO)C(=O)Cc2cc(NC(=O)CCCCCC(=O)Nc3ccccc3N)ccc2O[C@H]1CN(C)Cc1ccc(C(F)(F)F)cc1	-0.1	0.0	-5.5	0.3	49.7*	-13.0
CC=Cc1ccc2n(c1=O)C[C@@H]1[C@@H](CO)[C@H](C(=O)N3CCOCC3)[C@H]2N1CC1CCCC1 (mixture of isomers)	0.2	0.0	-4.5	-2.5	36.5*	0.3
CCC(=O)N1CC[C@@H]2[C@H]1c1cc(-c3ccc(C(=O)N(C)C)cc3)ccc1N[C@@H]2CO	0.0	-0.3	9.2	-1.2	u	-7.9
COc1ccc(S(=O)(=O)Nc2ccc3c(c2)C(=O)N([C@@H](C)CO)C[C@@H](C)[C@H](CN(C)C(=O)Cc2ccccc2)OCCCC[C@H](C)O3)cc1	0.3	0.6	23.0	5.8	24.3*	x
CN1c2ccc(Br)cc2[C@@H]2[C@@H](CCN2S(=O)(=O)c2ccccc2)[C@H]1CO	0.0	0.0	-2.0	8.3	116.3*	-10.2
CC(C)OC(=O)N(C)C[C@@H]1OCc2cn(nn2)CCCC(=O)N([C@H](C)CO)C[C@H]1C	-0.1	-0.5	-7.7	26.6*	-11.0	-1.8
COc1ccc(S(=O)(=O)N2CCOCC2)cc1NC(=O)C1CCCN1C(=O)c1cccs1 (configuration not stated)	-0.3	-0.1	-13.8	-0.2	5.8	-3.9
C[C@H]1CCCCO[C@@H](CN(C)C(=O)Nc2cccc3ccccc23)[C@@H](C)CN([C@@H](C)CO)C(=O)c2cc(NS(C)(=O)=O)ccc2O1	0.1	-0.2	-6.9	4.4	u	x
SMILES	XiGFP reactiv	FGF22 binding	ARNT-TACC3 inh	SIRT5 inh	DENV2 CPE rescue	FN deposition inh
C[C@H]1CN([C@@H](C)CO)C(=O)Cc2cc(NS(=O)(=O)c3ccccc3)ccc2O[C@@H]1CN(C)Cc1ccc(Oc2ccccc2)cc1	0.6	0.0	0.5	7.8	-15.5	x
CC(C)CC#Cc1ccc2c(c1)O[C@H](CN(C)C(=O)Nc1ccccc1F)[C@@H](C)CN([C@H](C)CO)S2(=O)=O	0.1	-0.3	1.7	6.6	-16.4	-2.6
CCN(CC(=O)NCc1cccs1)CC(=O)Nc1ccc(C(N)=O)cc1	0.0	0.1	8.1	-2.3	5.0	-0.7
Cc1cc(Cl)c(OCCCNC2CCCC2)c(Br)c1	0.1	-0.1	25.3	-5.6	27.2*	-4.1
Cc1cc2nc(CSc3ccccc3)cc(=O)n2[nH]1	0.0	0.2	x	29.2*	1.7	-5.6
CC(OC(=O)CC1CCCCC1)C(=O)Nc1ccc(F)cc1 (configuration not stated)	-0.1	-0.6	-8.1	20.7*	-4.1	0.1
CN(Cc1ccon1)C(=O)CC1C(=O)NCCN1Cc1ccccc1C(F)(F)F (configuration not stated)	0.1	-0.2	3.7	-6.4	-0.6	0.7
COCC(=O)N1[C@@H](C#N)[C@@H](c2ccc(C3=CCCCC3)cc2)[C@@H]1CO	0.0	-0.1	14.3	2.6	24.1*	-2.3
C[C@@H]1CN([C@@H](C)CO)C(=O)c2cc(NC(=O)Nc3ccc(F)cc3)ccc2O[C@@H](C)CCCCO[C@H]1CN(C)Cc1ccccc1	-0.1	0.0	6.1	-8.6	40.4*	x

Screening data as filed in PubChem BioAssay.
